Experimental data pooled from the literature.
Lines come from different studies, so protocols differ.
rep methyltransferase: Replicase polyprotein 1ab, methyltransferase (rep, Severe acute respiratory syndrome coronavirus 2, UniProt P0DTD1)
rep main protease: Replicase polyprotein 1ab, main protease (rep, Severe acute respiratory syndrome coronavirus 2, UniProt P0DTD1)

SMILES	target	read-out	mode	technique	quantity	value
COc1ccc(-c2csc(C3=C(O)CN(/N=C/c4c[nH]c5ccccc45)C3=N)n2)cc1	rep methyltransferase	enzyme activity	inhibitor	–	IC50	42.9 µM
O=[N+]([O-])c1ccc(Sc2cccc[n+]2[O-])c2nonc12	rep main protease	enzyme activity	inhibitor	–	IC50	0.1 µM
COc1ccc(N(Cc2cc(Cl)cs2)C(=O)Cc2cncc3ccccc23)cc1	rep main protease	binding	–	MST	Kd	1.5 µM
CC(=O)N1CCN(C(=S)c2ccc(Cl)cc2)CC1	rep methyltransferase	enzyme activity	inhibitor	–	IC50	181 µM
COc1cc(CC2NCCc3cc(O)c(O)cc32)cc(OC)c1OC (stereo not drawn)	rep main protease	enzyme activity	inhibitor	–	IC50	> 20 µM
O=c1oc2cc(O)ccc2c2ccccc12	rep main protease	binding	–	SPR	Kd	52.7 µM
CCOc1nc2cccc(C(=O)OC(C)OC(=O)OC3CCCCC3)c2n1Cc1ccc(-c2ccccc2-c2nnn[nH]2)cc1 (stereo not drawn)	rep methyltransferase	enzyme activity	inhibitor	–	IC50	41.6 µM
CSc1ccc(N(Cc2cc(Cl)cs2)C(=O)Cc2cncc3ccccc23)cc1	rep main protease	binding	–	MST	Kd	1.4 µM
CSc1ccc(C(=O)c2[nH]c(=O)[nH]c2C)cc1	rep main protease	enzyme activity	inhibitor	–	IC50	> 20 µM
